Source: ChEMBL document CHEMBL2203212, “Peptides and Pseudopeptides as SIRT6 Deacetylation Inhibitors” (ACS Med Chem Lett, 2012)
Calls of active or inactive are those of the source. The rule behind the calls is not given here. Square brackets hold non-standard residues; d marks the D form. Peptide text beside a SMILES is read from it. Lys(Thioacetyl) = CC(=S)NCCCC[C@H](N)C(=O)O

Each compound was assayed against T1, NAD-dependent protein deacylase sirtuin-6 (Homo sapiens, UniProt Q8N6T7) (assay: Inhibition of N-terminal His-tagged human recombinant SIRT6 (13 to 308) expressed in Escherichia coli Rosetta2 cells assessed as FdL-1 peptide substrate deacetylation at 100 uM after 45 mins by Fluor-de-Lys assay).
T1 sequence (Q8N6T7 whole entry): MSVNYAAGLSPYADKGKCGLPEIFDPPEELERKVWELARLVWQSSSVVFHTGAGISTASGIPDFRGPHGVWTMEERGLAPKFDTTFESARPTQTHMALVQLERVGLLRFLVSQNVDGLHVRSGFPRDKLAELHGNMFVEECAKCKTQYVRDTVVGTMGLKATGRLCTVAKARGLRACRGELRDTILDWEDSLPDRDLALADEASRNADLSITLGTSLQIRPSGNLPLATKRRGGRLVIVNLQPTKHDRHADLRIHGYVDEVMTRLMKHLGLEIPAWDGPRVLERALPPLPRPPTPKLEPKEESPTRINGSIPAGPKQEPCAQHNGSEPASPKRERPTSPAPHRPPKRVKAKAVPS

Row | Compound | inhibition [%]
1 | O=C1c2ccccc2C(=O)c2c1ccc(N1C(=O)c3ccccc3C1=O)c2-c1c(N2C(=O)c3ccccc3C2=O)ccc2c1C(=O)c1ccccc1C2=O | 25
2 | Nc1cc2c(nc3c4ccccc4ccc3[n+]2-c2cccc3ccccc23)c2ccccc12 | 25
3 | Nc1cc2c(nc3c4ccccc4c(N)cc3[n+]2-c2cccc3ccccc23)c2ccccc12 | 25
4 | O=C1c2ccccc2C(=O)c2c(Nc3cc4c5c(ccc6c7ccc8c9c(cc(Nc%10cccc%11c%10C(=O)c%10ccccc%10C%11=O)c(c3c56)c97)-c3ccccc3C8=O)C(=O)c3ccccc3-4)cccc21 | 25
5 | CN1C[C@H](C(=O)N[C@]2(C)O[C@@]3(O)[C@@H]4CCCN4C(=O)[C@H](Cc4ccccc4)N3C2=O)C=C2c3cccc4[nH]cc(c34)C[C@H]21 | 25
6 | O=C(C[n+]1ccc2ccccc2c1)c1ccc2ccc3ccccc3c2c1 | 25

What follows are compounds tested against T1, NAD-dependent protein deacylase sirtuin-6 (assay: Inhibition of human recombinant SIRT6 assessed as 7-amino-4-methylcoumarin labelled Arg-His-Lys-Lys(epsilon-acetyl) substrate deacetylation at 200 uM after 90 mins by Fluor-de-Lys assay).
Summary of the method: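 Single-point screen at 200 μM in a commercial in vitro SIRT6 deacetylation activity kit with Fluor de Lys fluorescence read-out, reported as percent inhibition of deacetylation.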

Row | Compound | inhibition
7 | CC(=O)N[C@@H](C)C(=O)N[C@@H](CCCCNC(=S)CC(C)C)C(=O)N[C@@H](C)C(=O)O | Active
8 | CC(=S)NCCCC[C@H](NC(=O)OCc1ccccc1)C(=O)Nc1ccccc1 | 36%
9 | CC(=[Se])NCCCC[C@H](NC(=O)OCc1ccccc1)C(=O)Nc1ccccc1 | 62%
10 | CC(=S)NCCCC[C@H](NC(=O)OCc1ccccc1)C(=O)NC1CCCCC1 | Active
11 | CC(=O)N[C@@H](C)C(=O)N[C@@H](CCCCNC(=O)CC(C)C)C(=O)N[C@@H](C)C(=O)O | Active
12 | CC(=S)NCCCC[C@H](NC(=O)[C@@H]1CCCN(C(=O)OC(C)(C)C)C1)C(=O)N[C@@H](C)C(=O)O | Active
13 | CC(=O)N[C@@H](C)C(=O)N[C@@H](CCCCNC(C)=S)C(=O)N[C@@H](C)C(=O)O | 54%
14 | CSCC[C@H](NC(=O)[C@H](CC(C)C)NC(=O)[C@H](CCCCNC(C)=S)NC(=O)[C@H](CCCCN)NC(=O)[C@@H](N)Cc1cnc[nH]1)C(=O)O (H-HK[Lys(Thioacetyl)]LM-OH) | 62%
15 | CSCC[C@H](NC(=O)[C@@H](NC(=O)[C@H](CCCCNC(C)=S)NC(=O)[C@H](CC(=O)O)NC(=O)[C@@H](N)CO)[C@@H](C)O)C(=O)O (H-SD[Lys(Thioacetyl)]TM-OH) | 35%
16 | CSCC[C@H](NC(=O)[C@H](CC(C)C)NC(=O)[C@H](CCCCNC(C)=S)NC(=O)[C@H](CCCCN)NC(=O)[C@H](C)N)C(=O)O (H-AK[Lys(Thioacetyl)]LM-OH) | 91%
17 | CC(=O)N[C@@H](C)C(=O)N[C@@H](CCCCNC(=O)C=C(C)C)C(=O)N[C@@H](C)C(=O)O | 26%
18 | CC(=S)NCCCC[C@H](NC(=O)CCc1ccccc1)C(=O)N[C@@H](C)C(=O)O | Active

The compounds below were run against T1, NAD-dependent protein deacylase sirtuin-6 (assay: Inhibition of human recombinant SIRT6 assessed as 7-amino-4-methylcoumarin labelled Arg-His-Lys-Lys(epsilon-acetyl) substrate deacetylation after 90 mins by Fluor-de-Lys assay).
Summary of the method: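 Commercial in vitro SIRT6 deacetylation kit with Fluor de Lys read-out. The IC50 was determined in two separate runs, each in triplicate, and reported as the average of the six measurements.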

Row | Compound | IC50 [µM]
19 | CC(=[Se])NCCCC[C@H](NC(=O)OCc1ccccc1)C(=O)Nc1ccccc1 | 285
20 | CSCC[C@H](NC(=O)[C@H](CC(C)C)NC(=O)[C@H](CCCCNC(C)=S)NC(=O)[C@H](CCCCN)NC(=O)[C@@H](N)Cc1cnc[nH]1)C(=O)O (H-HK[Lys(Thioacetyl)]LM-OH) | 78
21 | CSCC[C@H](NC(=O)[C@H](CC(C)C)NC(=O)[C@H](CCCCNC(C)=S)NC(=O)[C@H](CCCCN)NC(=O)[C@H](C)N)C(=O)O (H-AK[Lys(Thioacetyl)]LM-OH) | 47
